Test results taken from ChEMBL document CHEMBL1122278, “Gastric antisecretory 9H-xanthen-9-amines” (1983).

How the values were obtained:
Rattus norvegicus [1] = experiment: Effect of peroral administration of compound on acid secretion inhibition in the PLR; Value ranges from 4.7-14.9; type: functional
Procedure, shortened: (§1)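 Rats (male Carworth Farms, 270–360 g) fasted 18 h; compound in PEG 200 by gavage 1 h before pylorus ligation under ether, six per group. Gastric contents collected 2 h post-ligation; pH, volume, titre (NaOH to pH 7.4) measured, output = volume × titre.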

Rattus norvegicus [2] = experiment: Effect of intravenous administration of compound on acid secretion inhibition in the PLR; Value ranges from 0.3-2.7; type: functional
Procedure, shortened: (§2)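 Male Carworth Farms rats (270–360 g), fasted 18 h, pylorus ligated under ether; compound in PEG 200 given intravenously at ligation, six rats per group. Gastric contents taken 2 h after ligation, centrifuged, titrated with NaOH to pH 7.4; output = volume × titre.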

Rattus norvegicus [3] = experiment: Effect of intraduodenal administration of compound on acid secretion inhibition in the PLR; Value ranges from 0.8-4.8; type: functional
Rattus norvegicus [4] = experiment: Effect of intraduodenal administration of compound on acid secretion inhibition in the PLR; Value ranges from 1.4-7.8; type: functional
Rattus norvegicus [5] = experiment: Antisecretory activity in PLR after preincubation in gastric juice at pH 1.0 for 60 min at 15 mg/kg dose, measured as volume; type: functional
Procedure, shortened: (§3)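 Male Carworth Farms rats (270–360 g), fasted 18 h with water, pylorus ligated under ether. Compound in PEG 200 (80 mg/mL) added to gastric juice from separate 4-h ligated rats (stored frozen) at 7.5 mg/mL, juice neutralized with 1.0 N NaOH before or after addition, or left untreated (pH 1.0). Given intraduodenally right after ligation. Juice collected 2 h later; volume, titre (NaOH to pH 7.4), output = volume × titre.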

Rattus norvegicus [6] = experiment: Antisecretory activity in PLR after preincubation in gastric juice at pH 1.0 for 2 min at 15 mg/kg dose, measured as acid titreated; type: functional; procedure, shortened: as §3
Rattus norvegicus [7] = experiment: Antisecretory activity in PLR after pre-incubation in gastric juice at pH 1.0 for 2 min at 15 mg/kg dose, measured as volume; type: functional; procedure, shortened: as §3
Rattus norvegicus [8] = experiment: Antisecretory activity in PLR after pre-incubation in gastric juice at pH 1.0 for 60 min at 15 mg/kg dose, measured as acid output; type: functional; procedure, shortened: as §3
Rattus norvegicus [9] = experiment: Antisecretory activity in PLR after pre-incubation in gastric juice at pH 1.0 for 30 min at 15 mg/kg dose, measured as acid output; type: functional; procedure, shortened: as §3
Rattus norvegicus [10] = experiment: Antisecretory activity in PLR after pre-incubation in gastric juice at pH 1.0 for 2 min at 15 mg/kg dose, measured as acid output; type: functional; procedure, shortened: as §3
Rattus norvegicus [11] = experiment: Effect of peroral administration of compound on acid secretion inhibition in the PLR; NS means no significant dose response.; type: functional, organism-based; procedure, shortened: as §1
Rattus norvegicus [12] = experiment: Effect of intravenous administration of compound on acid secretion inhibition in the PLR; Value ranges from 0.9-5.3; type: functional; procedure, shortened: as §2
Rattus norvegicus [13] = experiment: Antisecretory activity in PLR after pre-incubation in neutralized juice for 60 min at 15 mg/kg dose, measured as acid output; type: functional; procedure, shortened: as §3
Rattus norvegicus [14] = experiment: Antisecretory activity in PLR after pre-incubation in gastric juice at pH 1.0 for 30 min at 15 mg/kg dose, measured as acid titreated; type: functional; procedure, shortened: as §3
Rattus norvegicus [15] = experiment: Antisecretory activity in PLR after pre-incubation in gastric juice at pH 1.0 for 30 min at 15 mg/kg dose, measured as volume
Rattus norvegicus [16] = experiment: Gastric antisecretory activity in pylorus ligated rat at a concentration of 50 mg/kg perorally, expressed as % decrease in mean titratable acid output of gastric juice in treated vs. control groups.; type: functional; settings: route oral
Procedure, shortened: (§4)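 Male Carworth Farms rats (270–360 g), fasted 18 h with water; compound in PEG 200 by gavage 1 h before pylorus ligation under ether. Killed 2 h after ligation; juice centrifuged, volume and pH measured, supernatant titrated with NaOH to pH 7.4, output = volume × titre. Mean of six to seven animals against controls.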

Rattus norvegicus [17] = experiment: Antisecretory activity in PLR after pre-incubation in gastric juice at pH 1.0 for 60 min at 15 mg/kg dose, measured as acid titreated; type: functional; procedure, shortened: as §3
Rattus norvegicus [18] = experiment: Gastric antisecretory activity in pylorus-ligated rat at a concentration of 50 mg/kg perorally, expressed as increase in mean pH.; type: functional; settings: route oral; procedure, shortened: as §4
Canis familiaris [19] = experiment: Effect on pentagastrin-induced acid secretion in gastric fistula dogs, at 1 mg/kg, iv for 2 h; type: functional, Canis lupus familiaris, Stomach
Procedure, shortened: (§5)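 Four chronic gastric fistula dogs (11.2–16.2 kg), fasted 24 h, saline infused via saphenous vein, then pentagastrin 8 (μg/kg)/h for maximal stimulation. After 1 h acid plateau, compound given 1 mg/kg iv in PEG 200. Juice collected at 15-min intervals and centrifuged; titratable acid output from volume × titre, as mean ± SE, equivalents per hour.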

Rattus norvegicus [20] = experiment: Antisecretory activity in PLR after pre-incubation in neutralized juice for 60 min at 15 mg/kg dose, measured as volume; type: functional; procedure, shortened: as §3
Canis familiaris [21] = experiment: Effect on pentagastrin-induced acid secretion in gastric fistula dogs, at 1 mg/kg, iv for 3 h; type: functional, Canis lupus familiaris, Stomach; procedure, shortened: as §5
Canis familiaris [22] = experiment: Effect on pentagastrin-induced acid secretion in gastric fistula dogs, at 1 mg/kg, iv for 1 h; type: functional, Canis lupus familiaris, Stomach; procedure, shortened: as §5
Rattus norvegicus [23] = experiment: Antisecretory activity in PLR after pre-incubation in neutralized juice for 60 min at 15 mg/kg dose, measured as acid titreated; type: functional; procedure, shortened: as §3

CCN1CCCC(NC2c3ccccc3Oc3ccccc32)C1 (stereo unspecified)
ED50 (Rattus norvegicus [1]): 8.9 mg/kg | ED50 (Rattus norvegicus [2]): 1.2 mg/kg | ED50 (Rattus norvegicus [3]): 2.3 mg/kg | ED50 (Rattus norvegicus [4]): 3.8 mg/kg | Volume (Rattus norvegicus [5]): 5.6 mL | Acid titer (Rattus norvegicus [6]): 43 m equiv l-1 | Volume (Rattus norvegicus [7]): 4.6 mL | Acid output (Rattus norvegicus [8]): 324 u equiv 2hr-1 | Acid output (Rattus norvegicus [9]): 367 u equiv 2hr-1 | Acid output (Rattus norvegicus [10]): 191 u equiv 2hr-1 | ED50 (Rattus norvegicus [11]): Not significant | ED50 (Rattus norvegicus [12]): 2.3 mg/kg | Acid output (Rattus norvegicus [13]): 70 u equiv 2hr-1 | Acid titer (Rattus norvegicus [14]): 62 m equiv l-1 | Volume (Rattus norvegicus [15]): 6 mL | Delta TAO (Rattus norvegicus [16]): 98 | Acid titer (Rattus norvegicus [17]): 59 m equiv l-1 | Delta pH (Rattus norvegicus [18]): 5.6 | Acid output (Canis familiaris [19]): 2.46 u equiv hr-1 | Change (Canis familiaris [19]): -80% | Volume (Rattus norvegicus [20]): 2.5 mL | Acid output (Canis familiaris [21]): 4.6 u equiv hr-1 | Change (Canis familiaris [21]): -62% | Acid output (Canis familiaris [22]): 3.37 u equiv hr-1 | Change (Canis familiaris [22]): -72% | Acid titer (Rattus norvegicus [23]): 26 m equiv l-1
